A selection: hits, their analogues and other compounds. The true share with any hit is near 3.8%.
hERG protect = compounds protecting human hERG from proarrhythmic drug block | activation (rescue from dofetilide block), less the hit threshold, % at 10 µM | 0.51% of 310,000 active | Q12809 | CHO-hERG, FluxOR thallium flux, dofetilide IC70 present;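 active = activation above the mean of controls blocked by dofetilide plus 5 SD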;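 note: thallium influx through hERG after potassium depolarization seen as dye fluorescence rise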
KCNQ1 pot = human KCNQ1 channel potentiation or activation. P51787. CHO-K1 KCNQ1, thallium flux FluxOR fluorescence; stronger effect = higher value. B-score at 10 µM. 0.35% of 310,000 active. AID 2648;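 active = fluorescence ratio B-score, a plate-corrected score, at least three library SD, with initial intensity B-score within 5 SD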
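Schedule – 37 °C overnight plating, 90-min dark dye load, 20-min compound pretreatment · System – stable KCNQ1 CHO-K1 line · Probe or stimulus – thallium- and potassium-containing depolarizing buffer · Measured by – kinetic FluxOR fluorescence, 10 s baseline plus 110 s post-stimulus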
KCNK9 block = inhibitors of human KCNK9 two-pore domain potassium channel; 1.2% of 310,000 active; HEK293 KCNK9, FluxOR thallium flux fluorescence; stronger effect = lower value; B-score at 10 µM;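 active = ratio B-score over 3 SD below the library mean, with starting fluorescence within 5 SD of its mean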;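 note: negative B-score means less thallium flux so channel inhibition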
Kir21 block = blocks the mouse Kir2.1 inward-rectifier potassium channel | HEK293-Kir2.1, FluxOR thallium flux fluorescence; stronger effect = lower value | P35561 | 0.85% of 310,000 active | B-score at 10 µM | AID 1672;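 active = fluorescence ratio B-score at or below minus 3 SD of library scores, with starting-brightness B-score within 2 SD, cut at about -4.2 in these data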;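 note: channel flux triggered by added potassium and thallium sulfate stimulus; B-score of peak minus minimum fluorescence over baseline after thallium stimulus; more negative B-score means stronger Kir2.1 block with less thallium influx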
KCNQ1 inh = human KCNQ1 channel inhibition; P51787; CHO-K1 KCNQ1, FluxOR thallium flux fluorescence; stronger effect = higher value; B-score at 10 µM; 1.3% of 310,000 active;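 active = compounds whose thallium flux B-score, printed positive for inhibition, exceeds three library SD while starting fluorescence stays within three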;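 note: channel opened by potassium depolarization with thallium stimulus after 20 min compound exposure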
KCNK3 block = human KCNK3 channel inhibition, primary screen; CHO-KCNK3 thallium flux, FluxOR fluorescence; stronger effect = lower value; B-score at 10 µM; 0.84% of 340,000 active; AID 602410;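 active = B-score under library mean minus 4 SD, starting fluorescence ratio at most library mean plus 5 SD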;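 note: more negative B-score means stronger inhibition of thallium flux through KCNK3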
Target sequence (O14649 whole entry, looked up): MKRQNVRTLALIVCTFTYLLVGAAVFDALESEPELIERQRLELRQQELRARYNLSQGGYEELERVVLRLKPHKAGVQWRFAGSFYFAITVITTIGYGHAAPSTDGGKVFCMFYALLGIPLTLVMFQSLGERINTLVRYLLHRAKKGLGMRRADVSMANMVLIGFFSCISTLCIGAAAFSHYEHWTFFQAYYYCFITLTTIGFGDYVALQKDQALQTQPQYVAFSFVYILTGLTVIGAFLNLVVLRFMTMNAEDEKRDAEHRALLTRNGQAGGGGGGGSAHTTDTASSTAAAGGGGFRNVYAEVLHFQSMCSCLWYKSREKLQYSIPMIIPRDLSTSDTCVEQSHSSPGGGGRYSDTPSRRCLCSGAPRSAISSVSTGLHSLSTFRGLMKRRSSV
KCNK9 block conf = human KCNK9 inhibitor confirmation; 43% of 4,900 active; shares compounds with KCNK9 block; HEK293 KCNK9 cells, FluxOR thallium flux fluorescence; inhibition, % at 10 µM;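 active = thallium signal inhibited by more than 5 SD of the compound-free buffer control wells, on both duplicate plates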;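 note: 0% = assay buffer control wells without compound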
Kir2-1 spec = tests whether KCNK9 modulators also affect mouse Kir2.1. shares compounds with KCNK9 block. Kir2.1 cells, FluxOR thallium flux fluorescence. inhibition, % at 10 µM. 4% of 4,900 active;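 active = thallium signal drop more than 5 SD beyond the mean of the no-compound control wells, seen in both duplicate plates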;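 note: signal is fluorescence rise after thallium addition divided by baseline fluorescence; plate controls were assay buffer only for no effect and full block by chlorpromazine control for full effect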
KCNK9 uninduced = second check of KCNK9 modulator effects in non-induced HEK293 cells; shares compounds with KCNK9 block; FluxOR thallium flux; inhibition, % at 10 µM; 40% of 4,900 active; AID 492997;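 active = thallium signal drop beyond 5 SD of the untreated control mean, on both duplicate plates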;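 note: plate controls were buffer only IC0 wells for no effect and SID17386958 at its maximal inhibitory level for full effect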
KCNK3 inh conf = confirmation of human KCNK3 two-pore domain potassium channel inhibitors; 99% of 2,400 active; CHO-KCNK3 thallium flux, FluxOR fluorescence; 0% buffer, 100% carvedilol maximal block; AID 651638; ratio percent of control, % at 10 µM; shares compounds with KCNK3 block;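 active = ratio percent of control, averaged over triplicates, above buffer control mean plus 5 SD, cut at about 64% in these data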;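 note: ratio is the fluorescence rise from min to max over baseline after thallium stimulus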
KCNK3 uninduced = activity in cells without induced KCNK3 expression; shares compounds with KCNK3 block; AID 651747; non-induced KCNK3 parental cells, FluxOR thallium flux; stronger effect = lower value; thallium flux ratio (lower = more inhibition) at 10 µM; 40% of 2,400 active;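 active = thallium flux ratio, averaged over three wells, more than 5 SD below the buffer control mean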;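 note: host cells are CHO cells without KCNK3 induction; ratio is peak minus trough fluorescence over baseline then normalized to buffer controls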
* = called active by the depositor; i = inactive; / = no result given.

SMILES	hERG protect	KCNQ1 pot	KCNK9 block	Kir21 block	KCNQ1 inh	KCNK3 block	KCNK9 block conf	Kir2-1 spec	KCNK9 uninduced	KCNK3 inh conf	KCNK3 uninduced
CN(c1ccc(C(=O)Nc2ccc(F)cc2F)cc1)S(=O)(=O)c1ccccc1	-13.0	i	i	-1.42	i	i	/	/	/	/	/
CCOc1cc(/C=N/NC(=O)CN2CCOCC2)ccc1OCc1ccc(Cl)cc1	-4.7	i	i	-1.15	i	-10.7*	/	/	/	0.0	i
CSCc1cc(N(C)C)nc(SCc2ccc(Cl)c(Cl)c2)n1	-0.3	i	-10.3*	-0.42	i	i	72.0%*	i	57.5%*	104.3*	0.155*
Cc1cc(C(=O)COC(=O)CCC(=O)c2ccc3c(c2)OCCO3)c(C)n1Cc1ccco1	-6.6	i	i	-0.29	i	i	i	i	i	/	/
CN1\C(=C/C=C/C=C/C=[N+](C)C)C(C)(C)c2ccccc21	-52.8	i	-8.35*	-12.8*	16*	-12.9*	58.0%*	76.5%*	57.5%*	155.0*	0.085*
CCOC(=O)C1CCN(c2ncnc3c2[nH]c2cccc(OC)c23)CC1	-8.6	i	i	2.37	i	i	/	/	/	/	/
S=C(NC1CCCCC1)N(CCc1nc2ccccc2[nH]1)C1CCCC1	-14.2	i	i	0.9	i	-10.5*	i	i	i	118.0*	0.132*
Cc1nn(S(=O)(=O)c2cccs2)c(C)c1Sc1ccc([N+](=O)[O-])cc1	-13.2	i	-11.1*	0.61	i	-11.9*	54.5%*	i	27.5%*	119.7*	0.156*
COc1cccc(OCC(O)CNC(=O)c2oc3ccc(C)cc3c2C)c1 (centres undefined)	-3.1	i	i	-0.31	i	i	/	/	/	/	/
CC(C)Cc1nc(N2CCCCC2)c(C#N)c2c1CCC2	-10.0	i	i	0	i	-9.61*	/	/	/	97.7*	i
COC(/C(=N/O)c1ccc(Cl)cc1)c1ccccc1 (centres undefined)	-20.4	i	-10.1*	-2.86	11*	-9.66*	38.5%*	i	48.0%*	114.3*	0.158*
Cc1cc(OCC(=O)N2CCc3ccccc3C2)c2c(-c3ccccc3)cc(=O)oc2c1	-3.3	i	i	-0.09	i	-10.8*	i	i	i	98.7*	i
COc1ccc(NC(=O)/C(C#N)=C\c2ccc(N3CCOCC3)o2)cc1	-22.1	i	-8.73*	-4.82	10*	-11.5*	48.5%*	35.5%*	76.5%*	131.7*	0.0913*
CC(=O)c1cc(CN2CCN(C(C)C)C(CCO)C2)cs1 (centres undefined)	-11.7	i	i	1.31	i	i	/	/	/	/	/
CCOC(=O)c1cccc(NC(=O)c2ccc(NC(=O)c3ccco3)cc2)c1	-8.6	i	i	0.03	i	i	/	/	/	/	/
CCOC(=O)c1ccc(Cn2c(-c3ccccc3)nnc2-c2ccccc2)o1	-6.2	i	-13*	0.22	i	-9.33*	56.0%*	i	40.5%*	114.7*	0.152*
Cc1cc(-c2ccc(C(C)C)c(S(=O)(=O)N3CCC(C)CC3)c2)on1	-5.5	i	-17*	-0.02	15*	-16.6*	66.5%*	i	53.0%*	74.7*	i
O=C(Nc1nc(-c2ccc(Cl)s2)cs1)c1cccs1	-14.4	i	-9.16*	1.29	i	-8.87*	i	i	31.5%*	97.0*	i
CC(C)C(c1nnnn1C(C)(C)C)N1CCN(c2cccc(Cl)c2)CC1 (centres undefined)	-7.0	i	-12*	-0.04	i	-10*	58.5%*	i	36.5%*	126.0*	0.151*
CCC1CN(S(=O)(=O)c2cc(-c3cc(C)no3)ccc2OC)c2cc(C)ccc2O1 (centres undefined)	-16.9	i	-10.8*	-1.31	i	-10.5*	36.0%*	i	32.0%*	121.0*	0.155*
CN(Cc1c(C(=O)N(C)Cc2ccccc2)nc2ccccn12)CC1Cc2ccccc2O1 (centres undefined)	-13.0	i	i	-2.11	i	i	/	/	/	/	/
COc1cc(Cl)ccc1OCc1cc(C(=O)N2C[C@]3(C)C[C@H]2CC(C)(C)C3)no1	-11.3	i	i	-1.6	i	i	i	i	i	/	/
Cc1ccc(C)c(N2CCN(S(=O)(=O)c3ccc4c(c3)CC(C)N4C(=O)C3CC3)CC2)c1 (centres undefined)	-13.1	i	i	-0.01	i	-9.27*	i	i	i	75.3*	i
CC(Oc1ccc(Cl)cc1)c1ccnn1S(=O)(=O)c1ccc(Cl)cc1 (centres undefined)	-11.8	i	-14.9*	0.31	i	-13.5*	58.0%*	44.5%*	58.0%*	113.7*	0.156*
O=C(/C=C/c1cccs1)NC(=S)Nc1ccc(S(=O)(=O)Nc2ccccc2C(F)(F)F)cc1	-9.7	i	i	-0.03	i	i	i	i	i	/	/
SMILES	hERG protect	KCNQ1 pot	KCNK9 block	Kir21 block	KCNQ1 inh	KCNK3 block	KCNK9 block conf	Kir2-1 spec	KCNK9 uninduced	KCNK3 inh conf	KCNK3 uninduced
O=c1ccn(Cc2ccc(F)cc2)c2ccnc(C(F)(F)F)c12	-3.3	i	i	2.16	i	i	/	/	/	/	/
CN1/C(=C\C=C(/C#N)C(=O)Nc2ccc(Cl)cc2)C(C)(C)c2ccccc21	-17.6	i	i	-2.04	i	i	/	/	/	/	/
Cc1ccc(/C=N/N2CCN(Cc3cccc4ccccc34)CC2)o1	-9.2	i	i	-0.78	i	i	i	i	i	/	/
COc1cccc(NC(=O)N2CCC(n3nnc4ccccc43)CC2)c1	-21.7	i	i	0.96	i	i	/	/	/	/	/
CC(C)CN(Cc1cc(=O)oc2cc(-c3ccccc3)c(O)cc12)CC(C)C	-21.8	i	-10.3*	-0.36	11*	i	53.0%*	i	27.0%*	145.7*	0.088*
CCCc1nn(-c2cc(Cl)ccc2OC)c2c1C(=O)CC(C)(C)C2	-7.9	i	i	-1.19	i	-10.8*	/	/	/	86.7*	i
Cc1cccc(C(=O)NC(=S)Nc2ccc(Cc3ccncc3)cc2)c1	-4.4	i	i	0.14	i	i	i	i	i	/	/

Assay outcomes from PubChem BioAssay.
